An excerpt weighted towards active compounds, which were near 4.9% of everything screened.
APP 5'UTR act = APP 5'UTR luciferase reporter activation; activation, % at 2 µM; 1% of 190,000 active; SH-SY5Y APP 5'UTR luciferase reporter, luminescence; zero percent = DMSO vehicle wells;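 active means activation above a set limit, based on mean plus 3 SD of controls, cut at about 140% in these data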
NF-kB neuron act = compounds increasing NF-kB expression in human neuronal cells; AID 1239; fold change at 12.5 µM; 1.6% of 190,000 active; NF-kB reporter expression; hits give high values; in the data active means fold change above about 3.3
STAT3 activator = STAT3 signaling activation | U3A cells, IL-6 STAT3-luciferase reporter, luminescence; 100% = signal with IL-6 EC80 alone | activation (% of control), % at 5.6 µM | 0.91% of 190,000 active;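 active means activation above the screen-wide mean of compound activation plus 3 SD, cut at about 130% in these data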;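 further: 0% = background luminescence of wells with medium and substrate only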
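Material: STAT3-luciferase reporter U3A cells; Probe or stimulus: IL-6 (33 ng/mL); Incubation: compound pre-incubation 1 h before IL-6, then 6 h stimulation at 37 °C; Technique: luminescence from STAT3-driven luciferase reporter; Evaluation: % activation versus median of IL-6-stimulated wells; Controls: IL-6-only high control.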
STAT3 inh = STAT3 signaling inhibition | U3A cells, IL-6 STAT3-luciferase reporter, luminescence; host cell line lacks STAT1 | inhibition, % at 5.5 µM | 0.89% of 190,000 active | AID 862;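 active means inhibition above the mean inhibition across all screened compounds plus 3 SD, cut at about 44% in these data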;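 further: 0% = DMSO only wells and 100% = 100 µM nifuroxazide control wells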
STAT1 activator = activators of IFN-gamma induced STAT1 signaling | NIH 3T3 STAT1-luciferase reporter, luminescence; 100% = IFN-gamma alone, no compound | 2.6% of 200,000 active | activation (% of control), % at 5.5 µM;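 active means activation above the screen-wide mean activation plus 3 SD, cut at about 130% in these data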;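 further: raw ratio to IFN-gamma control signal so 100% means no change and 0% no light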
STAT1 inh = reduces IFN-gamma driven STAT1 reporter signal. 0.35% of 200,000 active. inhibition, % at 5.5 µM. NIH 3T3 STAT1-luciferase reporter, luminescence. AID 920;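 active means inhibition above a set limit, the mean inhibition across all tested compounds plus 3 SD, cut at about 34% in these data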;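 further: 0% = IFN-gamma with DMSO and 100% = IFN-gamma with 300 µM nifuroxazide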
* marks the source's active call; other numbers are inactive results; / = not tested or not shown.

SMILES	APP 5'UTR act	NF-kB neuron act	STAT3 activator	STAT3 inh	STAT1 activator	STAT1 inh
COC(=O)Cc1ccc(NC(=O)c2ccc(Br)o2)cc1	51	1.8	95	9	126	-28
Cc1cc(C(=O)CN2CCC(C)CC2)c(C)n1-c1ccccc1F	132	0.31	72	30	135*	-39
O=C(CSc1ccsc1[N+](=O)[O-])N1CCN(c2ccccn2)CC1	-11	1.1	97	5	95	6
CC(C)[C@H](NC(=O)c1ccco1)C(=O)OCC(=O)Nc1ccccc1OC(F)F	-12	1.3	102	0	94	7
OCc1ccccc1OCCOc1ccc(Cl)c2cccnc12	25	1.4	93	12	109	-9
CCc1nnc(NC(=O)CCC(=O)Nc2ccccc2)s1	-8	1	109	-9	103	-3
Cc1ccc(C(=O)Nc2ccc([N+](=O)[O-])cn2)o1	38	1.6	87	16	116	-17
CCC(C)NS(=O)(=O)c1ccc(F)c(C(=O)Nc2c(F)cc(F)cc2Br)c1 (configuration not stated)	4	1	98	4	99	1
Cn1c(CN2CCCC2)nc2cc(NC(=O)c3ccc(Cl)cc3)ccc21	38	1.3	89	22	146*	-52
CC1=C(C(=O)OCc2ccc(C)cc2)C(c2ccc(O)c([N+](=O)[O-])c2)NC(=O)N1 (configuration not stated)	2	0.99	102	3	99	1
Oc1ccccc1N=Cc1sc2ccccc2c1Cl	7	2.6	135*	-48	90	11
Cc1ccc(N=Cc2c(O)[nH]c3ccccc23)c([N+](=O)[O-])c1	160*	1	84	23	131*	-37
COc1ccc(-c2cc(-c3cc(F)ccc3O)[nH]n2)cc1OC	136*	2.9	106	2	106	-6
Cc1ccc(/C=N/N2CCN(c3ccccn3)CC2)cc1	-2	2.2	93	9	142*	-44
Cc1ccc(NC(=O)CCSCCc2ccccn2)cc1	10	0.97	100	4	101	-3
CCNC(=O)C12CCC(C)(C(=O)O1)C2(C)C (configuration not stated)	10	1.2	100	12	98	1
CCN(CC1COc2ccccc2O1)C(=S)Nc1ccccc1 (configuration not stated)	1	0.88	87	21	83	19
COc1cc(-c2c(C#N)c(N)nc3c2c(C)nn3-c2ccc(C)c(C)c2)cc(OC)c1OC	-9	0.47	135*	-34	94	6
Cc1ccc(OCCn2cnc3ccccc3c2=O)c([N+](=O)[O-])c1	105	1.9	118	-11	136*	-40
CCOc1ccc(/C=N/NC(=O)CC(=O)NCc2ccccc2)cc1	3	1.2	109	-7	96	2
Nc1ccc2nc(-c3ccc(Cl)cc3)[nH]c2c1	61	8.5*	/	/	/	/
CC(=O)c1ccc(N2Cc3ccccc3/C2=N\C(=O)Nc2ccc(Cl)cc2)cc1	16	1.5	101	-1	106	-7
COc1ccc(-c2n(CC(=O)OC3CC(C)CCC3C(C)C)c3ccccc3[n+]2C)cc1 (configuration not stated)	-14	0.37	58	52*	46	57*
Cc1nc2ccccc2nc(=O)c1NNc1ccccc1	24	1.8	89	16	129*	-32
O=C(CNc1cccc2ccccc12)N/N=C/C(Br)=C/c1ccccc1	-7	0.78	90	15	91	10
SMILES	APP 5'UTR act	NF-kB neuron act	STAT3 activator	STAT3 inh	STAT1 activator	STAT1 inh
CC(C)CC(=O)NS(=O)(=O)c1ccc(NS(C)(=O)=O)cc1	-13	1.2	103	-1	100	1
O=c1c2ccccc2nnn1CSc1nnc2ccccn12	78	1.7	118	-16	146*	-51
O=C(/C=C/c1ccccc1Cl)Nc1cccc(S(=O)(=O)NC2=NCCCCC2)c1	44	0.91	99	5	108	-8
Cc1ccc(NC(=O)c2cc3ccccc3oc2=O)cc1S(=O)(=O)N(C)C	-47	0.54	20	100*	45	58*
CCOC(=O)/C(N=Nc1ccc2c(c1)OCO2)=C(\C)O	116	1.6	103	1	137*	-39
CC(=O)N1C(=O)/C(=C2\SC(=S)N(NS(=O)(=O)c3ccc(C)cc3)C2=O)c2ccccc21	-8	1.3	119	-17	97	2
Cc1cc(NC(=O)c2cccs2)ncc1NC(=O)c1cccc(F)c1	70	1.4	110	-7	128	-31
Cn1c(-c2ccc(Br)o2)nc2ccccc21	135	4.5*	92	11	140*	-44
Cc1ccc(NC(=O)Nc2ncccc2C)cc1	56	2.5	111	-9	149*	-53
COc1cc(OC)cc(C(=O)NCC(=O)OCc2nc3ccccc3s2)c1	140*	1.8	132	-34	145*	-52
COCCNC(=O)c1noc2c1CCc1cc(OC)ccc1-2	102	2.6	105	1	128	-28
Cc1cc(C(=O)CN2C(=O)c3cccc(N)c3C2=O)c(C)n1Cc1cccs1	/	2.8	134*	-43	147*	-51
COC(=O)C1C(=O)c2c([nH]c(C(=O)OC3CCCC3)c2C)CC1C (configuration not stated)	109	3.4*	108	-9	144*	-57
CCNC(=O)c1ccc(C23CC4CC(CC(C4)C2)C3)o1	10	1	98	4	105	-8
Cc1ccc(N=Cc2nc(-c3ccc(C)cc3)oc2O)cc1	-6	1.4	96	11	99	2
NC(=O)c1ccsc1NC(=O)c1ccc2c(c1)CCCC2	180*	8.2*	69	36	139*	-43
O=C(NCc1ccccn1)Nc1cccc(NC(=O)NCc2ccccn2)c1	12	1.6	109	-6	108	-10
Nc1ncnc(Nc2ccc(F)cc2)n1	-10	1	93	10	106	-7
CCSc1ncc(/C=N/Nc2ccccc2)n1C	23	1.8	115	-12	100	0
COc1cc(/C=N/N2CCOCC2)ccc1OCc1ccc(Cl)cc1	144*	2.7	91	15	140*	-42
Cc1cccc(N/C(N)=N/c2nc(C)c(Cc3ccccc3)c(=O)[nH]2)c1	-13	2.5	95	8	90	10
CCC(C)NC(=O)c1ccc(CS(=O)(=O)Cc2ccc(Cl)cc2)o1 (configuration not stated)	/	1.1	104	3	101	-2
O=C(OCCN1C(=O)c2cccc3c(N4CCOCC4)ccc(c23)C1=O)c1ccc(Cl)cc1Cl	-94	1.8	106	-8	108	-9
COc1ccc(C2N(Cc3ccccc3)CCN2Cc2ccccc2)cc1[N+](=O)[O-]	11	1.1	102	5	94	6
CN1CCN(CC(=O)N2c3ccccc3C(C)(c3ccc(Cl)cc3)CC2(C)C)CC1 (configuration not stated)	-3	2.4	107	-1	102	-3

High-throughput results from PubChem.
